IC50 and Activity data for 18 compounds are collected here from ChEMBL document CHEMBL1143154, “Discovery of potent LPA2 (EDG4) antagonists as potential anticancer agents” (Bioorg Med Chem Lett, 2008).

For assay [1], the target named is T1, Lysophosphatidic acid receptor 2 (Homo sapiens, UniProt Q9HBW0). In words: Antagonist activity at LPA2 expressed in RH7777 cells with Gi4-protein and aequorin by calcium mobilization assay. The assay is classed as functional, cell-based. In a few lines:
(§1)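 Rat hepatoma RH7777 cells transiently transfected with aequorin, chimeric Gi4-protein and the LPA receptor subtype (LPA1, LPA2 or LPA3). Inhibition of LPA-induced receptor activation read as Ca2+ flux by flash luminescence in 384-well format; IC50 in μM, n = 2.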
A general note: Calcium flux is commonly read through the fluorescence of an indicator in the cells.

In assay [2] the target is Lysophosphatidic acid receptor 1 (Homo sapiens, UniProt Q92633). Kind of assay: Antagonist activity at LPA1 expressed in RH7777 cells with Gi4-protein and aequorin by calcium mobilization assay. The assay is classed as functional, cell-based. In a few lines:
as §1

Assay [3] has as its target T2, Lysophosphatidic acid receptor 3 (Homo sapiens, UniProt Q9UBY5).
T2 sequence (Q9UBY5 whole entry): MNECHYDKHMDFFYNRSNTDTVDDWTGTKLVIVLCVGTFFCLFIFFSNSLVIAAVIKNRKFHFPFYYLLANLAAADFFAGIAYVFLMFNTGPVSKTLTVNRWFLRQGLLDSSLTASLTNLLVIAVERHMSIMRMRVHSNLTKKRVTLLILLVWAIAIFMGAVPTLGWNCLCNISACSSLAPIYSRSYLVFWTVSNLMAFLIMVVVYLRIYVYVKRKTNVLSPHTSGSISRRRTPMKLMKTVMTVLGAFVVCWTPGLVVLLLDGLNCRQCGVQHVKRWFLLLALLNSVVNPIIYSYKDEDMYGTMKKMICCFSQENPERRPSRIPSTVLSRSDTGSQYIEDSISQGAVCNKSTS
Kind of assay: Antagonist activity at LPA3 expressed in RH7777 cells with Gi4-protein and aequorin by calcium mobilization assay. The assay is classed as functional, cell-based. The method, boiled down:
as §1

Assay [4] concerns the target T1, Lysophosphatidic acid receptor 2. In words: Inhibition of LPA2-mediated Erk activation in human HCT116 assessed as inhibition of LPA-induced erk phosphorylation. In a few lines: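 HCT-116 cells at 90% confluence serum-starved 2 h, preincubated with compound at various concentrations 1 h at 37 °C, then stimulated with LPA 3 μM (HGF 30 ng/ml as counter-stimulus) for 12 min at 37 °C. Cells fixed, permeabilized, blocked 2 h; in-cell Western detection of p-Erk and total Erk simultaneously, p-Erk normalized to total Erk per well.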

In another assay the test system is HCT-116. In words: Inhibition of LPA-induced proliferation of human HCT116 cells after 24 hrs. The assay is classed as functional, cell-based. In a few lines:
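HCT-116 cells at 5000 cells/well in serum-free DMEM with 0.11% BSA. Test compound added at various concentrations, then LPA at a final 3 μM (HGF at a final 30 ng/ml as comparison stimulus). After 24 h incubation, viable cells measured by CellTiter-Glo luminescence.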

The target of assay [5] is T1, Lysophosphatidic acid receptor 2. In words: Antagonist activity at LPA2 assessed as inhibition of LPA-induced Ca2+ flux. The assay is classed as functional. The method, boiled down: as §1

As a reminder, the IC50 is the midpoint of a concentration-inhibition curve.

Structures are written as SMILES. Some results are limits rather than exact numbers.

Sequence of Lysophosphatidic acid receptor 1 (Q92633 whole entry): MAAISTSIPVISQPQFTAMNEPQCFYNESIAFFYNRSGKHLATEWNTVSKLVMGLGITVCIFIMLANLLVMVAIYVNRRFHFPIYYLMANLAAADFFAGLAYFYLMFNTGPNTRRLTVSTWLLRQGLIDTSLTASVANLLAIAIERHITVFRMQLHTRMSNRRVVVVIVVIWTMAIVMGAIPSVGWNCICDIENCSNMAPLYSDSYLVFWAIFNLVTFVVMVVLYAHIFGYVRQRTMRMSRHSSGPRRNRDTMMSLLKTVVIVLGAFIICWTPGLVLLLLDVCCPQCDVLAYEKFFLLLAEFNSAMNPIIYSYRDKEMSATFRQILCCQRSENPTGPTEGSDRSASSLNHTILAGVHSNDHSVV
T1 sequence (Q9HBW0 whole entry): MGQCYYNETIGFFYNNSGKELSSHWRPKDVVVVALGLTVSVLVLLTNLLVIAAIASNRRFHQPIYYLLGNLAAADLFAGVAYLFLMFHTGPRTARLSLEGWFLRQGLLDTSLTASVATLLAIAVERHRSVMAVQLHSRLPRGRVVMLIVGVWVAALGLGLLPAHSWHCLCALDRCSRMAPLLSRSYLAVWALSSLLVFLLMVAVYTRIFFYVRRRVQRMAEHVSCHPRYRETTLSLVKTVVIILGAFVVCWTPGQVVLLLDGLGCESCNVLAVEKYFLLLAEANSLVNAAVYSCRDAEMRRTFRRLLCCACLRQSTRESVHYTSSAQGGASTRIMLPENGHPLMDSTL

As to `CCCCS(=O)(=O)N1CCN(C[C@H](C)Nc2ncnc3c(C)csc23)CC1`, in assay [1], the IC50 came to 6610 nM.

On to `Cc1csc2c(N[C@@H](C)CN3CCN(S(=O)(=O)Cc4ccccc4)CC3)ncnc12`, for which, in assay [1], the IC50 amounted to 1860 nM.

Consider `Cc1ccccc1N1CCN(C[C@H](C)Nc2ncnc3c(C)csc23)CC1`, for which the figures for the IC50 in assay [1], in assay [2] and in assay [3] were 260 nM, above 50000 nM and above 50000 nM, respectively.

With `COc1ccccc1N1CCN(C[C@H](C)Nc2nc(C3CC3)nc3ccccc23)CC1`, the concentration for half-maximal inhibition (IC50) in assay [1] worked out at 3200 nM.

For `Cc1ccccc1N1CCN(C[C@H](C)Nc2nc(C(F)(F)F)nc3ccccc23)CC1`, the IC50 in assay [1] was found to be 730 nM.

With `Cc1ccccc1S(=O)(=O)N1CCN(C[C@H](C)Nc2ncnc3c(C)csc23)CC1`, in assay [1], the 50% inhibitory concentration (IC50) turned out to be 730 nM.

Regarding `Cc1csc2c(N[C@@H](C)CN3CCN(S(=O)(=O)c4ccc(Cl)c(Cl)c4)CC3)ncnc12`, the values for the IC50 in assay [1], in assay [2] and in assay [3] were 17 nM, above 50000 nM and above 50000 nM, respectively. In addition, the Activity entry (in assay [4]; in the assay on HCT-116) was “Dose-dependent effect” throughout.

Turning to `Cc1cccc(S(=O)(=O)N2CCN(C[C@H](C)Nc3ncnc4c(C)csc34)CC2)c1`, the IC50 in assay [1] was 310 nM.

Take `COc1ccccc1N1CCN(CCNc2nc(C(F)(F)F)nc3ccccc23)CC1`: in assay [1], the IC50 is above 30000 nM.

In the case of `COc1ccccc1N1CCN(C[C@@H](C)Nc2nc(C(F)(F)F)nc3ccccc23)CC1`, the IC50 in assay [1] is above 30000 nM.

With `COc1ccccc1N1CCN(C[C@H](C)Nc2nc(C(F)(F)F)nc3ccccc23)CC1`, the IC50 in assay [1] was 1300 nM.

As for `COc1cc(OC)cc(C(=O)N(CCCc2ccccc2)Cc2ccc(Oc3ccccc3C(=O)O)cc2)c1`, the IC50 was above 50000 nM in assay [1], above 50000 nM in assay [2] and 40 nM in assay [3].

On to `Cc1csc2c(N[C@@H](C)CN3CCN(S(=O)(=O)c4cccc(Cl)c4)CC3)ncnc12`, for which the IC50 in assay [1] stood at 35 nM.

Take `Cc1noc(-c2ccccc2)c1NC(=O)OC(C)c1ccccc1` (stereo not drawn): the IC50 in assay [1] was above 50000 nM; in assay [2], 50 nM; in assay [3], 12000 nM.

On to `Cc1ccc(S(=O)(=O)N2CCN(C[C@H](C)Nc3ncnc4c(C)csc34)CC2)cc1`, for which the IC50 in assay [1] was 170 nM.

Take `CC[C@@H](CN1CCN(c2ccccc2OC)CC1)Nc1nc(C(F)(F)F)nc2ccccc12`: the IC50 in assay [1] was above 30000 nM.

Regarding `COc1ccccc1N1CCN(CC(C)(C)Nc2nc(C(F)(F)F)nc3ccccc23)CC1`, the IC50 in assay [1] was above 30000 nM.

Regarding `CC(CN1CCN(c2ccc(F)cc2)CC1)Nc1nc(C2CC2)nc2ccccc12` (stereo not drawn), the IC50 in assay [5] amounted to 1700 nM.
